Here are results for five compounds from ChEMBL document CHEMBL3525958 (Drug Metab Dispos, 2013).

SMILES strings stand for the structures.

Data set [1] in a line: Activity at human P-glycoprotein expressed in pig LLC-PK1 cells at 5 uM after 90 mins by liquid scintillation counting. The format is ADME, cell-based.
A short description of data set [2]: Activity at human P-glycoprotein expressed in pig LLC-PK1 cells at 25 uM after 90 mins by liquid scintillation counting. The format is ADME, cell-based.
Data set [3] is described as follows: Activity at human P-glycoprotein expressed in pig LLC-PK1 cells at 50 uM after 90 mins by liquid scintillation counting. In kind it is ADME, cell-based.
Data set [4] in a line: Activity at human P-glycoprotein expressed in pig LLC-PK1 cells at 100 uM after 90 mins by liquid scintillation counting. In kind it is ADME, cell-based.
The nature of data set [5]: Activity at human P-glycoprotein expressed in pig LLC-PK1 cells assessed as rate of transport at 10 uM after 60 mins by liquid scintillation counting. In kind it is ADME, cell-based. Conditions: llc-pk1, 1 h. The method, boiled down: (§1)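 Human P-gp-cDNA LLC-PK1 cells and vector-only (mock) cells were cultured on collagen-coated inserts for 7 days. […] Facilitated rate v = IA/(filter area × time), where IA is the net P-gp-dependent pmol transported.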

A short description of data set [6]: Activity at human P-glycoprotein expressed in pig LLC-PK1 cells assessed as rate of transport at 10 uM after 90 mins by liquid scintillation counting. In kind it is ADME, cell-based. Summed up: as §1
A short description of data set [7]: Activity at human P-glycoprotein expressed in pig LLC-PK1 cells assessed as rate of transport at 10 uM after 120 mins by liquid scintillation counting. The settings on record: llc-pk1, 2 h. The format is ADME, cell-based. Summed up:
as §1

A short description of data set [8]: Activity at human P-glycoprotein expressed in pig LLC-PK1 cells assessed as rate of transport at […] after 90 mins by liquid scintillation counting. The format is ADME, cell-based.
A short description of data set [9]: Activity at human P-glycoprotein expressed in pig LLC-PK1 cells assessed as rate of transport at 5 uM after 90 mins by liquid scintillation counting. The format is ADME, cell-based. The method, boiled down:
as §1

A short description of data set [10]: Activity at human P-glycoprotein expressed in pig LLC-PK1 cells assessed as rate of transport at 25 uM after 90 mins by liquid scintillation counting. The format is ADME, cell-based. The method, boiled down: as §1
A short description of data set [11]: Activity at human P-glycoprotein expressed in pig LLC-PK1 cells assessed as rate of transport at 50 uM after 90 mins by liquid scintillation counting. In kind it is ADME, cell-based. The method, boiled down: as §1
The nature of data set [12]: Activity at human P-glycoprotein expressed in pig LLC-PK1 cells assessed as rate of transport at 100 uM after 90 mins by liquid scintillation counting. The format is ADME, cell-based. Summed up: as §1
Data set [13] in a line: Activity at human P-glycoprotein expressed in pig LLC-PK1 cells at 10 uM after 60 mins by liquid scintillation counting. The settings on record: llc-pk1, 1 h. In kind it is ADME, cell-based.
Data set [14] in a line: Activity at human P-glycoprotein expressed in pig LLC-PK1 cells at 10 uM after 90 mins by liquid scintillation counting. The format is ADME, cell-based.
Data set [15] in a line: Activity at human P-glycoprotein expressed in pig LLC-PK1 cells at 10 uM after 120 mins by liquid scintillation counting. The format is ADME, cell-based. The settings on record: llc-pk1, 2 h.
Data set [16] can be described thus: Activity at human P-glycoprotein expressed in pig LLC-PK1 cells at […] after 90 mins by liquid scintillation counting. The format is ADME, cell-based.
Data set [17] can be described thus: Oral bioavailability in rat. The format is ADME, organism-based. Conditions: in vivo.
Data set [18] can be described thus: Oral bioavailability in dog. The format is ADME, organism-based, Canis lupus familiaris. Conditions: in vivo.
Data set [19] can be described thus: Oral bioavailability in human. In kind it is ADME, organism-based. The settings on record: in vivo.
Data set [20] can be described thus: Ratio of drug level in brain to blood in po dosed rat. The format is ADME, organism-based.
Data set [21] can be described thus: Ratio of Cmax in milk to plasma in lactating rat. In kind it is ADME. Conditions: female.
A short description of data set [22]: Ratio of AUC in milk to plasma in lactating rat. Conditions: female, read-out: Ratio AUC. The format is ADME.
Data set [23] deals with P-glycoprotein (human). Kind of data set: Efflux ratio of apparent permeability from basolateral to apical side over apical to basolateral side in pig LLC-PK1 cells expressing human P-glycoprotein at 5 uM by liquid scintillation counting. In kind it is ADME, cell-based, Sus scrofa.
Data set [24] deals with BCRP. The data set is described as follows: Permeability in human Caco2 cells assessed as 11 uM BCRP inhibitor Ko134-mediated inhibition of digoxin at 5 uM by liquid scintillation counting. The format is ADME, cell-based. The settings on record: Caco-2, with Ko134 11 uM. The method, boiled down: (§2)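 Caco-2 monolayers (passages 17–40, 13–22 days post-seeding) were used. Bidirectional transport ran for 2 h at 37°C, shaken at 50 rpm, in HBSS/10 mM HEPES pH 7.4. […] Inhibitors were present in both chambers: ketoconazole or cyclosporin A (20 or 50 µM), Ko134 (1 or 11 µM), or probenecid with the 20 µM runs. Results are % inhibition of efflux ratio.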
(Caco-2 cells form a polarised layer with tight junctions and transporters.)

Data set [25] has as its system P-gp. Kind of data set: Apparent permeability in human Caco2 cells assessed as 50 uM P-gp inhibitor cyclosporin A-mediated inhibition of digoxin efflux at 5 uM by liquid scintillation counting. In kind it is ADME, cell-based. Conditions: Caco-2 cells, with cyclosporin A 50 uM. Summed up: as §2
Data set [26] relates to P-gp. Kind of data set: Apparent permeability in human Caco2 cells assessed as 50 uM P-gp inhibitor ketoconazole-mediated inhibition of digoxin efflux at 5 uM by liquid scintillation counting. In kind it is ADME, cell-based. Conditions: Caco-2 cells, with ketoconazole 50 uM. Summed up:
as §2

The nature of data set [27]: Apparent permeability from apical to basolateral side of human Caco2 cells at 5 uM by liquid scintillation counting. Conditions: Caco-2.
A short description of data set [28]: Apparent permeability from basolateral to apical side of human Caco2 cells at 5 uM by liquid scintillation counting. The settings on record: Caco-2.
Data set [29] concerns BCRP. Kind of data set: in vitro. Conditions: human, Caco-2, with Ko134 11 uM.
The test system of data set [30] is BCRP. The data set is described as follows: Efflux ratio of apparent permeability from basolateral to apical side over apical to basolateral side in MDCK2 cells expressing human BCRP at 5 uM by liquid scintillation counting. The settings on record: dog. In kind it is ADME, cell-based, Canis lupus familiaris, MDCK-II. The method, boiled down:
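MDCKII cells, mock or carrying human BCRP cDNA, were cultured 4 days on transwell inserts, with 10 mM sodium butyrate added 24 h before assay. Cells were pre-incubated 10 min in modified Krebs-Henseleit buffer with 5 mM glucose at 37°C. […] Samples were scintillation counted, and efflux ratio = PcB-A/PcA-B.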

Turning to `COc1ccc(-n2nc(C(N)=O)c3c2C(=O)N(c2ccc(N4CCCC[14C]4=O)cc2)CC3)cc1`, the Intrinsic activity came to 64 pmol in data set [1]; 548 pmol in [2]; 1485 pmol in data set [3]; 2772 pmol in data set [4]; 146 pmol in data set [13]; 167 pmol in [14]. The results for the Intrinsic activity in data set [15] and in data set [16] were 294 pmol and 33 pmol, respectively. Further, the Drug transport in data set [5] is on record as 471 pmol/cm2/hr; in data set [6], 360 pmol/cm2/hr; in data set [7], 474 pmol/cm2/hr; in data set [8], 71 pmol/cm2/hr; in data set [9], 139 pmol/cm2/hr; in [10], 1179 pmol/cm2/hr. Also, the Drug transport was 3194 pmol/cm2/hr in data set [11] and 5962 pmol/cm2/hr in data set [12].

For `COc1ccc(-n2nc(C(N)=O)c3c2C(=O)N(c2ccc(N4CCCCC4=O)cc2)CC3)cc1` [APIXABAN], the bioavailability (as a rule, dose-corrected exposure relative to a reference, in per cent) was found to be 30% in data set [17], 70% in [18] and 50% in data set [19]. In addition, the Kp is below 0.1 in data set [20], 8 in data set [21] and 30 in data set [22].

`C[C@H]1O[C@@H](O[C@H]2[C@@H](O)C[C@H](O[C@H]3[C@@H](O)C[C@H](O[C@H]4CC[C@@]5(C)[C@H](CC[C@@H]6[C@@H]5C[C@@H](O)[C@]5(C)[C@@H](C7=CC(=O)OC7)CC[C@]65O)C4)O[C@@H]3C)O[C@@H]2C)C[C@H](O)[C@@H]1O` [DIGOXIN]: in data set [23], the efflux ratio (commonly a quotient of directional permeabilities that is used to spot active efflux) at 5 µM is above 7. In addition, the inhibition (as a rule, how much of the control response was suppressed) at 5 µM in data set [24] was 50%; in [25], 98%; in [26], 100%. Besides, the Papp A→B (as a rule, how fast a substance crosses the layer from the apical side) at 5 µM in [27] worked out at 2.3 ×10⁻⁶ cm/s. For the same compound, the apparent permeability from basolateral to apical (Papp B→A) (as a rule, how fast a substance crosses the layer from the basolateral side) at 5 µM in data set [28] came to 20.5 ×10⁻⁶ cm/s.

In turn, `O=C1CN(/N=C/c2ccc([N+](=O)[O-])o2)C(=O)N1` [NITROFURANTOIN] yielded an inhibition at 5 µM in [29] of 78%.

As to `COc1cc2nc(N3CCN(C(=O)c4ccco4)CC3)nc(N)c2cc1OC` [PRAZOSIN], in data set [30], the efflux ratio at 5 µM came out at 10.
